Laboratory results: article PMC3856871 (MedChemComm, 2012)
“Also recorded” adds a separate entry of the source.

Tests used:
[1] = tested on: acetyl-α-tubulin; assay: Western blot on MCF-7 cells, acetylation status of α-tubulin; type: cell-based; settings: 24 h; for acetyl-α-tubulin accumulation: 50 μM, comparison of SIRT inhibitors (Fig. 3)
Method in brief: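 MCF-7 cells exposed 24 h to test compound at increasing concentrations […]. Acetylation of α-tubulin (SIRT2 biomarker) and of histone H3-K9 (SIRT1 biomarker) monitored in parallel.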

[2] = tested on: p53 acetylation at lysine 382; assay: Western blot on MCF-7 cells, p53 acetylation at lysine 382; type: cell-based; settings: 24 h, 50 μM (Fig. 3)
[3] = tested on: MCF-7 breast carcinoma cell line; type: cell-based; settings: MCF-7 cells, 50 μM, 24 h
[4] = target: T1, SIRT2 (Homo sapiens, UniProt Q8IXJ6); assay: in vitro enzymatic fluorimetric assay, SIRT2 inhibitory activity; type: biochemical; settings: for selectivity for SIRT2 over SIRT1: in vitro
T1 sequence (Q8IXJ6 1-389): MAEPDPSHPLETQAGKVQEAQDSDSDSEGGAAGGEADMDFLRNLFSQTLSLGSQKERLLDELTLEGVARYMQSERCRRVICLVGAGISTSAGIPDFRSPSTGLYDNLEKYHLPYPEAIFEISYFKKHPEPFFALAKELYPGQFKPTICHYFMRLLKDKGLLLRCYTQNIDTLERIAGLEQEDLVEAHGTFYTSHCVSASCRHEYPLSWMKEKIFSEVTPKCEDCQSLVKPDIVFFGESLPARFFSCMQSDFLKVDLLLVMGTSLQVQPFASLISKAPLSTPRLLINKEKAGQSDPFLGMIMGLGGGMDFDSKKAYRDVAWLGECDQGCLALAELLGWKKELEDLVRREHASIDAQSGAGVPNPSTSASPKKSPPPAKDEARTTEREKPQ

[5] = tested on: H3-K9 acetylation; assay: Western blot on MCF-7 cells, acetylation status of H3-K9; type: cell-based; settings: 24 h, concentrations up to 50 μM
[6] = tested on: pRb phosphorylation at Ser807/Ser811; assay: Western blot on MCF-7 cells, pRb phosphorylation; type: cell-based; settings: 24 h, 50 μM
[7] = tested on: MCF-7 cells; assay: proliferative analysis / cell viability assay on MCF-7 cells; type: cell-based; settings: 30 μM, 0-72 h

SMILES	acetyl-α-tubulin accumulation [1]	p53 acetylation at lysine 382 [2]	cell cycle phase in which cells accumulate [3]	further results
O=C(Nc1cccc(Br)c1)c1cccc(S(=O)(=O)N2CCCCCC2)c1 [AK-7]	no significant effect	moderately induce p53 acetylation at lysine 382	increase in cells primarily in G2/M phase	–
NC(=O)c1ccc2c(c1)CCc1cc([N+](=O)[O-])ccc1N2 [Compound 8]	substantial accumulation of acetyl-α-tubulin	–	high number of cells to accumulate at G2/M phase	selectivity for SIRT2 over SIRT1 [4]: more than 30 fold; acetylation of α-tubulin ([1]; concentrations up to 50 μM): induce hyperacetylation of α-tubulin; acetylation levels of H3-K9 [5]: without increasing the acetylation levels of H3-K9; pRb phosphorylation at Ser807/Ser811 [6]: impede pRb phosphorylation at Ser807/Ser811; antiproliferative effect [7]: antiproliferative activity; also recorded: abolished cell proliferation completely
CC(C)(C)NS(=O)(=O)c1ccc2c(c1)Nc1ccccc1CC2 [Compound 20]	–	–	–	selectivity for SIRT2 over SIRT1 [4]: more than 30 fold
CN1c2ccc(C(N)=O)cc2CCc2cc([N+](=O)[O-])ccc21 [Compound 29]	–	–	–	loss of SIRT2 potency relative to compound 8 ([4]; N-methyl derivative vs 8): 4 fold
NC(=O)C1CCCc2c1[nH]c1ccc(Cl)cc21 (stereo not drawn) [EX-527]	–	–	accumulate predominantly in G1	reduction of cell proliferation relative to DMSO vehicle control [7]: approximately 50%
CC(C(=O)Nc1cccc(/N=C/c2c(O)ccc3ccccc23)c1)c1ccccc1 (stereo not drawn) [Salermide]	slight increase in acetyl-α-tubulin	moderately induce p53 acetylation at lysine 382	increase in cells primarily in G2/M phase	antiproliferative effect [7]: abolished cell proliferation completely
CC(NC(=O)c1ccccc1/N=C/c1c(O)ccc2ccccc12)c1ccccc1 (stereo not drawn) [Sirtinol]	no significant effect	moderately induce p53 acetylation at lysine 382	accumulate predominantly in G1	–
